From ChEMBL document CHEMBL1154385, “(4-Piperidinyl)-piperazine: a new platform for acetyl-CoA carboxylase inhibitors” (Bioorg Med Chem Lett, 2009)

Legend:
[1] = target: Acetyl-CoA carboxylase (Homo sapiens, UniProt Q13085+O00763); assay: Inhibition of partially purified human liver ACC1/2
[2] = test system: HepG2; assay: Inhibition of fatty acid synthesis in human HepG2 cells after 48 hrs; format: functional, cell-based; details: for IC50: Homo sapiens, HepG2, 48 h
Procedure, shortened: (§1)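 HepG2 cells. Fatty acid synthesis read as decreased [¹⁴C] acetate incorporation into cellular lipids, reported as IC₅₀. Fatty acid oxidation read as T₂O generated in the culture medium, reported as EC₅₀.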

[3] = test system: HepG2; assay: Induction of fatty acid oxidation in human HepG2 cells after 48 hrs; format: functional, cell-based
Procedure, shortened: as §1

[4] = target: Acetyl-CoA carboxylase 2 (Homo sapiens, UniProt O00763); assay: Inhibition of human recombinant ACC2
Sequence of Acetyl-CoA carboxylase 2 (O00763 whole entry): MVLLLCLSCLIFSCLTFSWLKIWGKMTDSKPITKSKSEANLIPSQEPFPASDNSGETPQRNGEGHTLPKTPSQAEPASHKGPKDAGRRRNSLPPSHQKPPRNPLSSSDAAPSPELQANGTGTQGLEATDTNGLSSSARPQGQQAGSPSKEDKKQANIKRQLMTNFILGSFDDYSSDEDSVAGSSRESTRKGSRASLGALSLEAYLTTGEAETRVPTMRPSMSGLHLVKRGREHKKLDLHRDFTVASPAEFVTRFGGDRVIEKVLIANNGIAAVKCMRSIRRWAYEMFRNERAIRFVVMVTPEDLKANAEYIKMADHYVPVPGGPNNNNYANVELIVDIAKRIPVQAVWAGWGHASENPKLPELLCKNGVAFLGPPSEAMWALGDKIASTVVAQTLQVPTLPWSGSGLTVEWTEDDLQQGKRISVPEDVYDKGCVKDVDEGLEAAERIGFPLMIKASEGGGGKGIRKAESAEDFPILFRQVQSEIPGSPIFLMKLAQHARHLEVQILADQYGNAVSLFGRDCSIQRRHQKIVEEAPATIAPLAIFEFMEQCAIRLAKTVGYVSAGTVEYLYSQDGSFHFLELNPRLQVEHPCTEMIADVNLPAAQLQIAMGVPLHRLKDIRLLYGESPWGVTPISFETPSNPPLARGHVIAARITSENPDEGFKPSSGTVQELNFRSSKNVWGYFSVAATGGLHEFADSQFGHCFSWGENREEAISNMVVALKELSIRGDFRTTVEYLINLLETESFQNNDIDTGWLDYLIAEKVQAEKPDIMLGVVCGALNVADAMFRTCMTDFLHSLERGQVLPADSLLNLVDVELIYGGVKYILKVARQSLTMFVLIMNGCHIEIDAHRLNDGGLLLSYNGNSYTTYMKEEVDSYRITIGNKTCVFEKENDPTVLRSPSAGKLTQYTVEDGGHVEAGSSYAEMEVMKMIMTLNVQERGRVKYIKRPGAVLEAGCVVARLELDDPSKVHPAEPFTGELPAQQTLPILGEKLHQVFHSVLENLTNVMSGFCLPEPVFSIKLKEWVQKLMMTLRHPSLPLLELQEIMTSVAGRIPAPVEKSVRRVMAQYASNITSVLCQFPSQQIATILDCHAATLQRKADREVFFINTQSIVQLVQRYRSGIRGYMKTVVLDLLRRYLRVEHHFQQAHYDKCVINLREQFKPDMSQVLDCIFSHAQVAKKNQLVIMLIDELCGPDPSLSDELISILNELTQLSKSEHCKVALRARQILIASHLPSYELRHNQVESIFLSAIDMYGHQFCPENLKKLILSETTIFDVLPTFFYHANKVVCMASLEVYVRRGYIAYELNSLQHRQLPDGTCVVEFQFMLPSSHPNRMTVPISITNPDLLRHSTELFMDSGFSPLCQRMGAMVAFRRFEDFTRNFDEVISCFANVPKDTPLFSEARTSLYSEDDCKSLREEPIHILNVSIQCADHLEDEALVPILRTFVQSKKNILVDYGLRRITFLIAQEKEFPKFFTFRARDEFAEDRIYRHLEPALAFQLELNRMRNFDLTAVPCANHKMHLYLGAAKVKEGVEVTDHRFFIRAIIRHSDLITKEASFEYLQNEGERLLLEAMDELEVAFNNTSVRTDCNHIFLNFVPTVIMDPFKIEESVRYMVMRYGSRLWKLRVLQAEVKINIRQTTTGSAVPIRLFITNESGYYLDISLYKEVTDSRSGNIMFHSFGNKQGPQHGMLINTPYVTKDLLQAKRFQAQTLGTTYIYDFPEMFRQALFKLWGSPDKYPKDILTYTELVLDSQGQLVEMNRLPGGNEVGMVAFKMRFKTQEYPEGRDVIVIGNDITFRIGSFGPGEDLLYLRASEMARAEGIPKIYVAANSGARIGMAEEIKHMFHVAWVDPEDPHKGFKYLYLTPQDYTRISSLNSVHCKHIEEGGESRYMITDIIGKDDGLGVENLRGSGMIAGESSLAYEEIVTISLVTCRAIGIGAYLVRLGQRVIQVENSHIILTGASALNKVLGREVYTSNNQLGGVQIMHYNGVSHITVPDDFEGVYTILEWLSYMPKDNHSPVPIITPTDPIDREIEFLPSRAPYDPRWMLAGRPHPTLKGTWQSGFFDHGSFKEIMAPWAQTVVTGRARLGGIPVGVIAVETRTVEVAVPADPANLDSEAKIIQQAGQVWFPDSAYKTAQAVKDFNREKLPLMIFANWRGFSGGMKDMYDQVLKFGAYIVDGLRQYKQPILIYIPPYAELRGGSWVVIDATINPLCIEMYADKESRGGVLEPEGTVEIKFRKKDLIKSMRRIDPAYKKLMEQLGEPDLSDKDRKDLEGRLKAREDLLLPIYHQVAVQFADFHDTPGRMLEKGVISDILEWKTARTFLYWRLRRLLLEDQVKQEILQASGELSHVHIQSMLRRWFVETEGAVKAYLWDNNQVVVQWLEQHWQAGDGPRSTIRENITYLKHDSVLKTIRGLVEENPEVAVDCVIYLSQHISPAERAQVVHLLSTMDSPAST
Procedure, shortened: (§2)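 Recombinant human ACC1 and ACC2 enzymes; activity read as inhibition of malonyl-CoA synthesis.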

[5] = target: Acetyl-CoA carboxylase 1 (Homo sapiens, UniProt Q13085); assay: Inhibition of human recombinant ACC1
Procedure, shortened: as §2

[6] = Tmax in Sprague-Dawley rat at 10 mg/kg, po; format: ADME, organism-based; parameters: dose 10 mg/kg, route oral; details: in vivo
Procedure, shortened: (§3)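 Male Sprague-Dawley rats given a single oral dose of 10 mg/kg; plasma exposure parameters taken from the plasma profile.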

[7] = Cmax in Sprague-Dawley rat at 10 mg/kg, po; format: ADME, organism-based; parameters: dose 10 mg/kg, route oral; details: in vivo
Procedure, shortened: as §3

[8] = Metabolic stability in rat liver microsome assessed as drug remaining at 5 uM after 15 mins; format: ADME; details: liver microsomes, read-out: Activity
Procedure, shortened: (§4)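 Compound at 5 µM incubated at 37 °C for 15 min with 1 mg/mL human or rat liver microsomes. Cofactors: 1.5 mM glucose-6-phosphate, 0.16 mM NADP, 1 U/mL glucose-6-phosphate dehydrogenase. Medium: 250 mM phosphate buffer, 2.4 mM MgCl₂, 69 mM KCl. Compound measured by LC–MS/MS at 0 and 15 min; % remaining reported.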

[9] = AUC in Sprague-Dawley rat at 10 mg/kg, po; format: ADME, organism-based; parameters: dose 10 mg/kg, route oral; details: plasma
Procedure, shortened: as §3

[10] = Metabolic stability in human liver microsome assessed as drug remaining at 5 uM after 15 mins; format: ADME; details: liver microsomes, read-out: Activity
Procedure, shortened: as §4

Structure (SMILES) | IC50 [1] [nM] | other results
COC(=O)N1CCC(C(=O)N2CCC(N3CCN(C(=O)c4cc(-c5ccccc5)nc(-c5ccccc5)c4)CC3)CC2)CC1 | 102 | –
Cc1cc(C(=O)N2CCC(N3CCN(C(=O)c4cc(-c5ccccc5)nc(-c5ccccc5)c4)CC3)CC2)c(C)o1 | 157 | –
CC(=O)N1CCC(C(=O)N2CCC(N3CCN(C(=O)c4cc(-c5ccccc5)nc(-c5ccccc5)c4)CC3)CC2)CC1 | 126 | inhibition (INH) [2]: 72%; Activity [3]: 148%
CO[C@H]1CC[C@H](C(=O)N2CCC(N3CCN(C(=O)c4cc(-c5ccccc5)nc(-c5ccccc5)c4)CC3)CC2)CC1 | 155 | –
CCC(=O)N1CCC(C(=O)N2CCC(N3CCN(C(=O)c4cc(-c5ccccc5)nc(-c5ccccc5)c4)CC3)CC2)CC1 | 115 | –
O=C(c1ccccc1)N1CCC(C(=O)N2CCC(N3CCN(C(=O)c4cc(-c5ccccc5)nc(-c5ccccc5)c4)CC3)CC2)CC1 | 290 | –
COCC(=O)N1CCC(C(=O)N2CCC(N3CCN(C(=O)c4cc(-c5ccccc5)nc(-c5ccccc5)c4)CC3)CC2)CC1 | 169 | –
O=C(CO)N1CCC(C(=O)N2CCC(N3CCN(C(=O)c4cc(-c5ccccc5)nc(-c5ccccc5)c4)CC3)CC2)CC1 | 102 | –
CC(C)OC(=O)N1CCC(C(=O)N2CCC(N3CCN(C(=O)c4cc(-c5ccccc5)nc(-c5ccccc5)c4)CC3)CC2)CC1 | 411 | –
NC(=O)N1CCC(C(=O)N2CCC(N3CCN(C(=O)c4cc(-c5ccccc5)nc(-c5ccccc5)c4)CC3)CC2)CC1 | 151 | –
CC(=O)N1CCC(C(=O)N2CCC(N3CCN(C(=O)c4cc(-c5ccccc5)nc(-c5ccc(F)cc5)c4)CC3)CC2)CC1 | 184 | –
CC(=O)N1CCC(C(=O)N2CCC(N3CCN(C(=O)c4cc(-c5ccc(C)cc5)nc(-c5ccc(C)cc5)c4)CC3)CC2)CC1 | 76 | IC50 [4]: 23 nM; IC50 [5]: 101 nM; Tmax [6]: 4 h; Cmax [7]: 107 ng/mL; remaining at 0.25 h, 5 µM [8]: 96%; inhibition (INH) [2]: 77%; IC50 [2]: 340 nM; AUC [9]: 1000 ng·h/mL; Activity [3]: 176%; EC50 ([3]; Homo sapiens, HepG2, 48 h): 580 nM; remaining at 0.25 h, 5 µM [10]: 87%
COc1ccc(-c2cc(C(=O)N3CCN(C4CCN(C(=O)C5CCN(C(C)=O)CC5)CC4)CC3)cc(-c3ccc(OC)cc3)n2)cc1 | 68 | inhibition (INH) [2]: 77%; Activity [3]: 167%
CC(=O)N1CCC(C(=O)N2CCC(N3CCN(C(=O)c4cc(-c5ccc(O)cc5)nc(-c5ccc(O)cc5)c4)CC3)CC2)CC1 | 52 | inhibition (INH) [2]: 29%; Activity [3]: 123%
CC(=O)N1CCC(C(=O)N2CCC(N3CCN(C(=O)c4cc(-c5ccc(CO)cc5)nc(-c5ccc(CO)cc5)c4)CC3)CC2)CC1 | 32 | Activity [3]: 120%
CC(=O)N1CCC(C(=O)N2CCC(N3CCN(C(=O)c4cc(-c5cccc(C(N)=O)c5)nc(-c5cccc(C(N)=O)c5)c4)CC3)CC2)CC1 | 73 | Activity [3]: 94%
CC(=O)N1CCC(C(=O)N2CCC(N3CCN(C(=O)c4cc(-c5ccc(C(N)=O)cc5)nc(-c5ccc(C(N)=O)cc5)c4)CC3)CC2)CC1 | 67 | Activity [3]: 135%

Structure (SMILES) | IC50 [1] [nM] | other results
CNC(=O)N1CCC(C(=O)N2CCC(N3CCN(C(=O)c4cc(-c5ccccc5)nc(-c5ccccc5)c4)CC3)CC2)CC1 | 95 | –
CN(C)C(=O)N1CCC(C(=O)N2CCC(N3CCN(C(=O)c4cc(-c5ccccc5)nc(-c5ccccc5)c4)CC3)CC2)CC1 | 169 | –
CS(=O)(=O)N1CCC(C(=O)N2CCC(N3CCN(C(=O)c4cc(-c5ccccc5)nc(-c5ccccc5)c4)CC3)CC2)CC1 | 248 | –
CC(=O)N1CCC(C(=O)N2CCC(N3CCN(C(=O)c4cc(-c5cccc(F)c5)nc(-c5cccc(F)c5)c4)CC3)CC2)CC1 | 131 | –
O=C(c1cc(-c2ccccc2)nc(-c2ccccc2)c1)N1CCN(C2CCN(C(=O)N3CCOCC3)CC2)CC1 | 869 | –
O=C(c1ccccc1)N1CCC(N2CCN(C(=O)c3cc(-c4ccccc4)nc(-c4ccccc4)c3)CC2)CC1 | 693 | –
O=C(c1cc(-c2ccccc2)nc(-c2ccccc2)c1)N1CCN(C2CCN(C(=O)C3CCCCC3)CC2)CC1 | 244 | –
O=C(c1cc(-c2ccccc2)nc(-c2ccccc2)c1)N1CCN(C2CCN(C(=O)N3CCCCC3)CC2)CC1 | 434 | –
O=C(c1c2ccccc2cc2ccccc12)N1CCN(C2CCN(C(=O)C3CCCC3)CC2)CC1 | 95 | –
O=C(c1ccco1)N1CCC(N2CCN(C(=O)c3c4ccccc4cc4ccccc34)CC2)CC1 | 161 | –
Cc1cc(C(=O)N2CCC(N3CCN(C(=O)c4c5ccccc5cc5ccccc45)CC3)CC2)c(C)o1 | 60 | –
O=C(c1c2ccccc2cc2ccccc12)N1CCN(C2CCN(C(=O)C3CCCCC3)CC2)CC1 | 91 | –
O=C(Cc1ccccc1)N1CCC(N2CCN(C(=O)c3c4ccccc4cc4ccccc34)CC2)CC1 | 2112 | –
O=C(c1c2ccccc2cc2ccccc12)N1CCN(C2CCN(C(=O)N3CCOCC3)CC2)CC1 | 239 | –
O=C(c1c2ccccc2cc2ccccc12)N1CCN(C2CCN(C(=O)N3CCCCC3)CC2)CC1 | 121 | –
O=C(c1ccccc1)N1CCC(N2CCN(C(=O)c3c4ccccc4cc4ccccc34)CC2)CC1 | 66 | –
O=C(c1c2ccccc2cc2ccccc12)N1CCC(N2CCC[C@@H](C(=O)N3CCOCC3)C2)CC1 | 116 | IC50 [4]: 194 nM; IC50 [5]: 456 nM; IC50 [2]: 840 nM; remaining at 0.25 h, 5 µM [10]: 52%
